These results are taken from ChEMBL document CHEMBL3585285, “Amino Acid Thioester Derivatives: A Highly Promising Scaffold for the Development of Metallo-β-lactamase L1 Inhibitors” (ACS Med Chem Lett, 2015).

The subject of assay [1] is Aeromonas veronii bv. sobria. The assay can be described thus: Inhibition of Aeromonas veronii bv. sobria ImiS overexpressed in Escherichia coli BL21 (DE3) using imipenem as substrate up to 5 uM incubated for 30 mins prior to testing by UV spectrophotometric analysis. The procedure, abridged:
(§1)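 ImiS activity measured as imipenem hydrolysis monitored at 300 nm. Initial rates were taken with and without inhibitor, each in triplicate and averaged. IC50 is the inhibitor concentration giving a 50% drop in enzyme activity.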

Assay [2] addresses Metallo-beta-lactamase type 2 (Bacteroides fragilis) (UniProt P25910). The assay can be described thus: Inhibition of Bacteroides fragilis CcrA overexpressed in Escherichia coli BL21 (DE3) using cefazolin as substrate up to 5 uM incubated for 30 mins prior to testing by UV spectrophotometric analysis. In a few lines: (§2)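 Each enzyme (CcrA or NDM-1) was assayed on cefazolin hydrolysis followed at 262 nm. Initial rates were measured in triplicate with or without inhibitor and averaged. IC50 is the concentration causing 50% loss of activity.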

The subject of assay [3] is Escherichia coli. Briefly: Antibacterial activity against Escherichia coli assessed as cefazolin MIC after 12 hrs by macrodilution broth method (reference value: 64 ug/ml). Type of assay: functional.
For assay [4], the system named is Escherichia coli. The assay can be described thus: Antibacterial activity against Escherichia coli assessed as imipenem MIC after 12 hrs by macrodilution broth method (reference value: 0.5 ug/ml). Type of assay: functional.
Assay [5] is described as follows: Inhibition of NDM1 (unknown origin) overexpressed in Escherichia coli BL21 (DE3) assessed as cefazolin MIC at 16 ug/ml after 12 hrs by macrodilution broth method. In a few lines:
(§3)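 MICs of antibiotic were measured with and without inhibitor at a final 16 μg/mL in E. coli BL21(DE3) carrying pMSZ02-CcrA, pET26b-NDM-1, pET26b-ImiS or pET26b-L1, plus plasmid-free BL21(DE3) as a control. Cefazolin was the antibiotic for the CcrA, NDM-1 and L1 strains; imipenem was used for the ImiS strain.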

Assay [6] addresses Metallo-beta-lactamase type 2 (Bacteroides fragilis) (UniProt P25910). Briefly: Inhibition of Bacteroides fragilis CcrA overexpressed in Escherichia coli BL21 (DE3) assessed as cefazolin MIC at 16 ug/ml after 12 hrs by macrodilution broth method. The procedure, abridged:
as §3

The subject of assay [7] is Aeromonas veronii bv. sobria. Briefly: Inhibition of Aeromonas veronii bv. sobria ImiS overexpressed in Escherichia coli BL21 (DE3) assessed as imipenem MIC at 16 ug/ml after 12 hrs by macrodilution broth method. In a few lines: as §3
For assay [8], the target named is Beta-lactamase L1 (Stenotrophomonas maltophilia) (UniProt P52700). Briefly: Inhibition of Stenotrophomonas maltophilia L1 overexpressed in Escherichia coli BL21 (DE3) assessed as cefazolin MIC at 16 ug/ml after 12 hrs by macrodilution broth method. In a few lines:
as §3

Assay [9] has the same target. The assay can be described thus: Inhibition of Stenotrophomonas maltophilia L1 overexpressed in Escherichia coli BL21 (DE3) assessed as reduction of cefazolin MIC at 16 ug/ml after 12 hrs by macrodilution broth method relative to cefazolin-treated control. In a few lines: as §3
For assay [10], the target named is T1, Beta-lactamase L1 (Stenotrophomonas maltophilia, UniProt P52700). Briefly: Inhibition of Stenotrophomonas maltophilia L1 overexpressed in Escherichia coli BL21 (DE3) using cefazolin as substrate incubated for 30 mins prior to testing by UV spectrophotometric analysis.
Assay [11] deals with T1, Beta-lactamase L1. Briefly: Mixed-type inhibition of Stenotrophomonas maltophilia L1 overexpressed in Escherichia coli BL21 (DE3) using cefazolin as substrate incubated for 30 mins prior to testing by Lineweaver-Burk plot analysis.
A short description of assay [12]: Inhibition of NDM1 (unknown origin) overexpressed in Escherichia coli BL21 (DE3) using cefazolin as substrate incubated for 30 mins prior to testing by UV spectrophotometric analysis. The procedure, abridged:
as §2

The nature of assay [13]: Inhibition of Aeromonas veronii bv. sobria ImiS overexpressed in Escherichia coli BL21 (DE3) using imipenem as substrate incubated for 30 mins prior to testing by UV spectrophotometric analysis. In a few lines:
as §1

The target of assay [14] is Metallo-beta-lactamase type 2 (Bacteroides fragilis, UniProt P25910). The assay can be described thus: Inhibition of Bacteroides fragilis CcrA overexpressed in Escherichia coli BL21 (DE3) using cefazolin as substrate incubated for 30 mins prior to testing by UV spectrophotometric analysis. The procedure, abridged:
as §2

In assay [15] the test system is Escherichia coli. Briefly: Antibacterial activity against Escherichia coli after 12 hrs by macrodilution broth method. The assay is classed as functional.

SMILES strings stand for the structures. Values after ≈ are worked out from the molar mass of the structure shown. Active and inactive are the calls of the source. The rule behind the calls is not given here.

Sequence of Beta-lactamase L1 (Stenotrophomonas maltophilia) (P52700 34-290 limits assumed): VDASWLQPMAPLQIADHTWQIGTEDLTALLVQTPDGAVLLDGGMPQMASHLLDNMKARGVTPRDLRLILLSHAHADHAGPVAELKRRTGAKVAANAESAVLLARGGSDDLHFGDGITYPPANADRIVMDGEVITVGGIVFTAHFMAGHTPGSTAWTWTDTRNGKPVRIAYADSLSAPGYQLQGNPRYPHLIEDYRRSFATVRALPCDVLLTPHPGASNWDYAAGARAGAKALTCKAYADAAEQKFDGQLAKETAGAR
Sequence of Metallo-beta-lactamase type 2 (Bacteroides fragilis) (P25910 whole entry): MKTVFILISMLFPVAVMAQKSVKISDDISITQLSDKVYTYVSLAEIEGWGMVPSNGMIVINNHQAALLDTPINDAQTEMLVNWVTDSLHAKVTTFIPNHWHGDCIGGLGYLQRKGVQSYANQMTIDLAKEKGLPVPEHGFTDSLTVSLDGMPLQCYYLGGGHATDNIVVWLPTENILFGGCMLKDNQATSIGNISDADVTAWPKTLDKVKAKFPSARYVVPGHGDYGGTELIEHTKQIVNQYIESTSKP
T1 sequence (P52700 whole entry): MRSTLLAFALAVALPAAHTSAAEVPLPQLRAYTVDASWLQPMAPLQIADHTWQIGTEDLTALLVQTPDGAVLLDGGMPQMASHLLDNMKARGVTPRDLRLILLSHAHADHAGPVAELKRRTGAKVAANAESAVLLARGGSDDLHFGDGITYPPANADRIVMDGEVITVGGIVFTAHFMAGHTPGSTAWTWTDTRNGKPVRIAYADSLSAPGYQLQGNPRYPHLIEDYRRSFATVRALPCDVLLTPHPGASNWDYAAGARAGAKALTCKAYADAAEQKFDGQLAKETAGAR
Sequence of Metallo-beta-lactamase type 2 (P25910 whole entry): as the sequence (P25910 whole entry) above

For orientation: IC50 means the midpoint of a concentration-inhibition curve. One may read the Ki as a measure of affinity in units of concentration, obtained from inhibition or displacement. A higher Ki goes with lower affinity. As to `O=C(O)CSC(=O)[C@H](CCCCNC(=O)Cc1cccs1)NC(=O)Cc1cccs1`, the inhibition result in assay [1] and in assay [2] was “inactive” in each case. Besides, the MIC in assay [3] stood at 64 µg/mL; in assay [4], 0.5 µg/mL; in [5], 4 µg/mL; in assay [6], 4 µg/mL; in [7] it was 2 µg/mL; in assay [8], 4 µg/mL. For the same compound, in [9], the fold change (FC) amounted to 2. This compound also registered an IC50 in assay [10] of 1080 nM. In assay [11], this compound came in with a Ki of 190 nM.

With `O=C(O)CSC(=O)[C@@H]1CCCN1C(=O)Cc1cccs1`, the inhibition result in [1] and in assay [2] was “inactive” in each case. Besides, the MIC in assay [3] is 64 µg/mL; in assay [4], 0.5 µg/mL; in assay [5], 8 µg/mL; in assay [6] it was 4 µg/mL; in assay [7] it was 2 µg/mL; in assay [8], 2 µg/mL. The fold change (FC) in assay [9] came to 4. In [10], this compound gave an IC50 of 450 nM. For the same compound, the Ki in assay [11] is 870 nM.

For `O=C(O)CSC(=O)[C@H](Cc1ccccc1)NC(=O)Cc1cccs1`, the IC50 in assay [12] turned out to be 36300 nM; in assay [13] it was 65400 nM; in assay [10], 2900 nM. In addition, the inhibition entry in assay [2] was “inactive”. Besides, the MIC was 64 µg/mL in assay [3]; 0.5 µg/mL in assay [4]; 8 µg/mL in assay [5]; 4 µg/mL in assay [6]; 1 µg/mL in assay [7]; 4 µg/mL in assay [8]. The fold change (FC) in assay [9] was 2. Further, in [11], the affinity, expressed as Ki, was 950 nM.

On to `O=C(O)CSC(=O)[C@H](Cc1c[nH]c2ccccc12)NC(=O)Cc1cccs1`, for which the inhibition entry in assay [1] and in assay [2] was “inactive” in each case. Further, the MIC in assay [3] was 64 µg/mL; in [4], 0.5 µg/mL; in [5], 8 µg/mL; in [6], 4 µg/mL; in [7], 2 µg/mL; in assay [8], 2 µg/mL. The fold change (FC) in assay [9] was found to be 4. The compound also yielded an IC50 in assay [10] of 290 nM. Besides, in assay [11], the affinity corresponds to a Ki of 170 nM.

In the case of `O=C(O)CSC(=O)CNC(=O)Cc1cccs1`, the IC50 in assay [12] is 28700 nM; in [13] it was 61500 nM; in assay [10] it was 840 nM. Besides, the inhibition entry in assay [2] was “inactive”. In addition, the MIC in assay [3] came out at 64 µg/mL; in [4] it was 0.5 µg/mL; in assay [5], 4 µg/mL; in assay [6], 4 µg/mL; in assay [7], 1 µg/mL; in [8], 4 µg/mL. Besides, the fold change (FC) in [9] was determined as 2. This compound yielded a Ki in assay [11] of 280 nM.

With `CSCC[C@H](NC(=O)Cc1cccs1)C(=O)SCC(=O)O`, the IC50 came out at 123000 nM in [14], 13300 nM in assay [13] and 18 nM in [10]. In addition, the MIC in assay [3] was more than 64 µg/mL; in assay [4] it was 0.5 µg/mL; in assay [5], 8 µg/mL; in assay [6] it was 4 µg/mL; in assay [7], 1 µg/mL; in assay [8], 2 µg/mL. The fold change (FC) in [9] was 4. In assay [11], this compound came in with a Ki of 110 nM.

As for `CC(C)[C@H](NC(=O)Cc1cccs1)C(=O)SCC(=O)O`, the IC50 in [12] was found to be 12400 nM; in assay [14] it was 38500 nM; in assay [13], 18900 nM; in assay [10], 450 nM. The MIC is more than 64 µg/mL in assay [3]; 0.5 µg/mL in assay [4]; 4 µg/mL in [5]; 4 µg/mL in assay [6]; 1 µg/mL in assay [7]; 4 µg/mL in assay [8]. The fold change (FC) in [9] came out at 2. This compound also had an inhibition constant (Ki) in [11] of 280 nM.

`Cc1nnc(SCC2=C(C(=O)O)N3C(=O)[C@@H](NC(=O)Cn4cnnn4)[C@H]3SC2)s1` [CEFAZOLIN] returned an MIC in assay [15] of 64 µg/mL (≈ 141 µM).

Consider `C[C@@H](O)[C@H]1C(=O)N2C(C(=O)O)=C(SCCNC=N)C[C@H]12` [IMIPENEM ANHYDROUS], for which, in assay [15], the MIC stood at 0.5 µg/mL (≈ 1.67 µM).

As for `O=C(O)CSC(=O)[C@H](CO)NC(=O)Cc1cccs1`, the IC50 in assay [13] was determined as 60100 nM; in [10], 1490 nM. Moreover, the inhibition entry in assay [2] was “inactive”. In addition, the MIC in assay [3] came to 64 µg/mL; in [4], 0.5 µg/mL; in [5], 8 µg/mL; in assay [6] it was 4 µg/mL; in [7], 1 µg/mL; in assay [8], 4 µg/mL. For the same compound, the fold change (FC) in [9] is 2. For the same compound, affinity in assay [11] was put at a Ki of 170 nM.

As for `CC(C)C[C@H](NC(=O)Cc1cccs1)C(=O)SCC(=O)O`, the figures for the IC50 in [12], in [13] and in [10] were 28500 nM, 3600 nM and 69 nM, respectively. In addition, the inhibition entry in [2] is “inactive”. Also, the MIC was determined as 64 µg/mL in [3]; 0.5 µg/mL in [4]; 4 µg/mL in assay [5]; 4 µg/mL in [6]; 1 µg/mL in [7]; 2 µg/mL in [8]. Besides, the fold change (FC) in assay [9] amounted to 4. This compound came in with a Ki in assay [11] of 210 nM.

As to `C[C@H](NC(=O)Cc1cccs1)C(=O)SCC(=O)O`, the half-inhibitory concentration (IC50) turned out to be 95700 nM in [12], 46300 nM in assay [13] and 910 nM in assay [10]. Further, in [2], the inhibition result is “inactive”. The MIC in [3] was more than 64 µg/mL; in assay [4], 0.5 µg/mL; in assay [5], 4 µg/mL; in assay [6] it was 4 µg/mL; in [7] it was 1 µg/mL; in assay [8], 2 µg/mL. Besides, in assay [9], the fold change (FC) is 4. The same compound came in with a Ki in assay [11] of 410 nM.
